Columns and labels:
[1] = Inhibition of recombinant human IL2R/IL2-induced mouse 32D-beta cell proliferation preincubated for 30 mins with protein followed by cell addition measured after 2.5 days by Alamar blue reduction assay
How it was run: (§1)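 32Dβ cells (IL-2Rβ/γ) were starved 4 h without cytokine, then 1 × 10^4 cells were cultured 2.5 days with 100 pM RLI or 1.5 nM IL-2. The cytokine was preincubated 30 min with fixed or increasing compound concentrations or vehicle (culture medium, DMSO 0.1% final). Alamar blue was added for 6 h at 37 °C, with fluorescence read at ex 560/em 590 nm. Tested in triplicate; IC50 is the mean of ≥2 independent assays.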

IL15-IL15 receptor [2] = molecular target: IL15-IL15 receptor (Homo sapiens, UniProt P40933); experiment: Inhibition of IL15R/IL15 interaction in human NK92 cells assessed as reduction of IL15-induced STAT5 phosphorylation preincubated for 30 mins with IL15 followed by cell addition measured after 1 hr by AlphaScreen assay; assay type: cell-based
Chain of IL15-IL15 receptor (Homo sapiens, UniProt P40933) (P40933 whole entry): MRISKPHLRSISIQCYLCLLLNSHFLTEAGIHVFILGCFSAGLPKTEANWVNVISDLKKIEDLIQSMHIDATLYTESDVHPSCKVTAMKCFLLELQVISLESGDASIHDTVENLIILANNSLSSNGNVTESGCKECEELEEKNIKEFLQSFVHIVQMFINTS
Chain of IL15-IL15 receptor (Homo sapiens, UniProt P40933) (Q13261 whole entry, further chain): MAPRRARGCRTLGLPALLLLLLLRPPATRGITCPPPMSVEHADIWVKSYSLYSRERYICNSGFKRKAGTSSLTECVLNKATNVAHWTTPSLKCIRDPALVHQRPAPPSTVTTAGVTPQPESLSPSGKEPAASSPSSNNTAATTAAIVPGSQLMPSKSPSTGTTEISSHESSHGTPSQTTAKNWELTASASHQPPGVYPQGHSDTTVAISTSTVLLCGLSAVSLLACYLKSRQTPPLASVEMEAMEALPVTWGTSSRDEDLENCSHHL
How it was run: (§2)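 NK-92 cells were washed and serum-starved overnight, then 2 × 10^5 cells were stimulated at 37 °C for 1 h with IL-15 (50 pM fixed) or IL-2. The cytokine had been preincubated 30 min with increasing compound concentrations or vehicle (PBS, BSA 0.1%, DMSO 0.6% final). Cells were lysed and p-Stat5 read by AlphaScreen SureFire. Duplicates, ≥3 independent experiments. Result is % reduction of the cytokine p-Stat5 response.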

[3] = Inhibition of IL2R/IL2 interaction in human NK92 cells assessed as reduction IL2-induced STAT5 phosphorylation preincubated for 30 mins with IL2 followed by cell addition measured after 1 hr by AlphaScreen assay; assay type: cell-based; how it was run: as §2
Interleukin-15 = Interleukin-15 (Homo sapiens, UniProt P40933); experiment: Binding affinity to recombinant human IL-15 by SPR assay
Chain of Interleukin-15 (P40933 whole entry): as the sequence (P40933 whole entry) above
How it was run: (§3)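 SPR on a BIAcore 3000 at 25 °C. Recombinant IL-15, RLI or IL-2 was amine-coupled to CM5 chips, and compounds were flowed over at 100 μM or at increasing concentrations (3.125–100 μM) in PBS or 1% or 5% DMSO. Binding was read as the change in RU, and Kd was derived from direct interaction.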

Interleukin-2 = Interleukin-2 (Homo sapiens, UniProt P60568); experiment: Binding affinity to recombinant human IL-2 by SPR assay; how it was run: as §3
Chain of Interleukin-2 (P60568 whole entry, the tested form may be a part): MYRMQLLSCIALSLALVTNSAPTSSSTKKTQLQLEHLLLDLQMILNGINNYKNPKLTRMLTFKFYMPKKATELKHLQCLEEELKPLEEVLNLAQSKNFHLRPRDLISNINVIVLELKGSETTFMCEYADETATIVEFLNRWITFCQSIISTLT

IL15-IL15 receptor [4] = molecular target: IL15-IL15 receptor (Homo sapiens, UniProt P40933+Q13261); experiment: Inhibition of human IL-15Ralpha-sushi domain/human IL-15-induced mouse 32D-beta cell proliferation preincubated for 30 mins with protein followed by cell addition measured after 2.5 days by Alamar blue reduction assay; how it was run: as §1
Chain of IL15-IL15 receptor (Homo sapiens, UniProt P40933+Q13261) (P40933 whole entry, the tested form may be a part): as the sequence (P40933 whole entry) above
Chain of IL15-IL15 receptor (Homo sapiens, UniProt P40933+Q13261) (Q13261 whole entry, the tested form may be a part): as the sequence (Q13261 whole entry, further chain) above

Row | IC50 (IL15-IL15 receptor [2]) | IC50 [3] | Compound | IC50 ([1]; Homo sapiens, read-out: IC50) | other results
1 |  |  | Cn1c(Cc2nn(C)c(=O)c3ccccc23)nnc1SCCCCCCCC(=O)Nc1ccc(O)cc1 | > 30 µM | 
2 |  |  | Cn1c(Cc2nn(C)c(=O)c3ccccc23)nnc1SCCCC(=O)Nc1ccc(Cl)cc1Cl | 11.2 µM | 
3 |  |  | CN(C(=O)CSc1nnc(Cc2nn(C)c(=O)c3ccccc23)n1C)c1ccc(Cl)cc1Cl |  | IC50 [1]: Not Active
4 |  |  | Cn1c(Cc2nn(C)c(=O)c3ccccc23)nnc1S(=O)(=O)CCCCCCCC(=O)Nc1ccc(Br)cc1Br | 1.6 µM | 
5 | 0.142 µM | 0.159 µM | Cn1c(Cc2nn(C)c(=O)c3ccccc23)nnc1SCCCCCCCCCCC(=O)Nc1ccc(Cl)cc1Cl | 4.4 µM | 
6 | 0.21 µM | 0.152 µM | Cn1c(Cc2nn(C)c(=O)c3ccccc23)nnc1SCCCCCCCC(=O)NC12CC3CC(CC(C3)C1)C2 | 1.8 µM | Kd (Interleukin-15): 78 µM
7 | 0.205 µM | 0.162 µM | COc1ccc(NC(=O)CCCCCCCSc2nnc(Cc3nn(C)c(=O)c4ccccc34)n2C)c(OC)c1 | 0.9 µM | Kd (Interleukin-2): 27.6 µM; Kd (Interleukin-15): 19.6 µM
8 |  |  | Cn1c(Cc2nn(C)c(=O)c3ccccc23)nnc1SCCCCCCCC(=O)Nc1ccc(I)cc1 | 0.8 µM | 
9 | 0.124 µM | 0.059 µM | Cn1c(Cc2nn(C)c(=O)c3ccccc23)nnc1SCCCCCCCCCCC(=O)NC12CC3CC(CC(C3)C1)C2 | 4.9 µM | Kd (Interleukin-15): 16 µM
10 | 0.093 µM | 0.089 µM | CC(C)Oc1ccc(NC(=O)CCCCCCCSc2nnc(Cc3nn(C)c(=O)c4ccccc34)n2C)cc1 | 0.6 µM | Kd (Interleukin-15): 20.9 µM
11 | 0.055 µM | 0.058 µM | CC(C)COc1ccc(NC(=O)CCCCCCCSc2nnc(Cc3nn(C)c(=O)c4ccccc34)n2C)cc1 | 3 µM | Kd (Interleukin-15): 25 µM
12 |  |  | Cn1c(Cc2nn(C)c(=O)c3ccccc23)nnc1SCc1cn(C23CC4CC(CC(C4)C2)C3)nn1 | 30 µM | 
13 |  |  | CN(C(=O)CCCCCCCSc1nnc(Cc2nn(C)c(=O)c3ccccc23)n1C)c1ccc(Cl)cc1Cl | 8.4 µM | 
14 |  |  | CCOC(=O)c1cccc(NC(=O)CSc2nnc(Cc3nn(C)c(=O)c4ccccc34)n2C)c1 |  | IC50 (IL15-IL15 receptor [4]): Not Active; IC50 [1]: Not Active
15 | 0.11 µM | 0.076 µM | Cn1c(Cc2nn(C)c(=O)c3ccccc23)nnc1SCCCCCCCC(=O)Nc1ccc(F)cc1F | 1 µM | 
16 |  |  | CC(C)Oc1ccc(NC(=O)CSc2nnc(Cc3nn(C)c(=O)c4ccccc34)n2C)cc1 | > 30 µM | 
17 |  |  | Cn1c(Cc2nn(C)c(=O)c3ccccc23)nnc1SCCCCCC(=O)Nc1ccc(Cl)cc1Cl | 9.8 µM | 
18 |  |  | Cn1c(Cc2nn(C)c(=O)c3ccccc23)nnc1SCCCCCCCCCC(=O)Nc1ccc(Cl)cc1Cl | 1.6 µM | 
19 |  |  | Cn1c(Cc2nn(C)c(=O)c3ccccc23)nnc1SCCCCCCCC(=O)Nc1ccc(Cl)cc1 | 0.8 µM | 
20 |  |  | COc1ccc(NC(=O)CSc2nnc(Cc3nn(C)c(=O)c4ccccc34)n2C)cc1 |  | IC50 (IL15-IL15 receptor [4]): Not Active; IC50 [1]: Not Active
21 |  |  | CCCCCCCCCCSc1nnc(Cc2nn(C)c(=O)c3ccccc23)n1C | 10 µM | 
22 |  |  | Cn1c(Cc2nn(C)c(=O)c3ccccc23)nnc1SCC(=O)Nc1cccc(C(=O)O)c1 |  | IC50 (IL15-IL15 receptor [4]): Not Active; IC50 [1]: Not Active
23 |  |  | Cn1c(Cc2nn(C)c(=O)c3ccccc23)nnc1SCCCCCCCCCCCCCCCC(=O)Nc1ccc(Cl)cc1Cl | 4.6 µM | 
24 | 0.092 µM | 0.083 µM | Cn1c(Cc2nn(C)c(=O)c3ccccc23)nnc1SCCCCCCCC(=O)Nc1ccc(Br)cc1Br | 1.3 µM | Kd (Interleukin-2): 10 µM; Kd (Interleukin-15): 11.6 µM

Row | IC50 (IL15-IL15 receptor [2]) | IC50 [3] | Compound | IC50 ([1]; Homo sapiens, read-out: IC50) | other results
25 |  |  | Cn1c(Cc2nn(C)c(=O)c3ccccc23)nnc1SCC(=O)Nc1ccc(O)cc1 |  | IC50 (IL15-IL15 receptor [4]): Not Active; IC50 [1]: Not Active
26 |  |  | Cn1nc(Cc2nnc(SCCCCCCCC(=O)Nc3ccc(Cl)cc3Cl)o2)c2ccccc2c1=O | 0.8 µM | 
27 | 0.1 µM | 0.073 µM | Cn1c(Cc2nn(C)c(=O)c3ccccc23)nnc1SCCCCCCCC(=O)Nc1ccc(N=[N+]=[N-])cc1 | 1.1 µM | Kd (Interleukin-15): 42.4 µM
28 |  |  | Cn1c(Cc2nn(C)c(=O)c3ccccc23)nnc1SCC(=O)Nc1ccc(F)cc1F |  | IC50 (IL15-IL15 receptor [4]): Not Active
29 |  |  | Cn1nc(Cc2nnc(SCCCCCCCCCCC(=O)Nc3ccc(Cl)cc3Cl)o2)c2ccccc2c1=O | 7.5 µM | 
30 | 0.201 µM | 0.204 µM | COc1ccc(NC(=O)CCCCCCCSc2nnc(Cc3nn(C)c(=O)c4ccccc34)n2C)cc1 | 3.2 µM | Kd (Interleukin-15): 26 µM
31 |  |  | Cn1c(Cc2nn(C)c(=O)c3ccccc23)nnc1SCCCCCCCC(=O)Nc1ccccc1O | 23 µM | 
32 | > 30 µM | > 30 µM | Cn1c(Cc2nn(C)c(=O)c3ccccc23)nnc1SCC(=O)NC12CC3CC(CC(C3)C1)C2 |  | IC50 (IL15-IL15 receptor [4]): Not Active; IC50 [1]: Not Active
33 |  |  | Cn1c(Cc2nn(C)c(=O)c3ccccc23)nnc1SCCCCCCCC(=O)Nc1cccc2ccccc12 | 1.9 µM | 
34 | 0.36 µM | 0.226 µM | COc1ccc(NC(=O)CCCCCCCSc2nnc(Cc3nn(C)c(=O)c4ccccc34)n2C)c(O)c1 | 1 µM | Kd (Interleukin-2): 12.5 µM; Kd (Interleukin-15): 21.2 µM
35 |  |  | CC(C)COc1ccc(NC(=O)CSc2nnc(Cc3nn(C)c(=O)c4ccccc34)n2C)cc1 | 30 µM | 
36 |  |  | Cn1c(Cc2nn(C)c(=O)c3ccccc23)nnc1SCCCCCCCCCCC(=O)Nc1cccc2ccccc12 | 8.5 µM | 
37 | 0.04 µM | 0.053 µM | CCCOc1ccc(NC(=O)CCCCCCCSc2nnc(Cc3nn(C)c(=O)c4ccccc34)n2C)cc1 | 0.9 µM | Kd (Interleukin-15): 19 µM
38 |  |  | Cn1c(Cc2nn(C)c(=O)c3ccccc23)nnc1SCc1cn(CCCCC(=O)Nc2ccc(Cl)cc2Cl)nn1 | > 30 µM | 
39 |  |  | Cn1c(Cc2nn(C)c(=O)c3ccccc23)nnc1SCC(=O)Nc1ccccc1C(=O)O |  | IC50 (IL15-IL15 receptor [4]): Not Active; IC50 [1]: Not Active
40 |  |  | CCOC(=O)c1ccccc1NC(=O)CSc1nnc(Cc2nn(C)c(=O)c3ccccc23)n1C | 30 µM | 
41 | 0.057 µM | 0.043 µM | CCOC(=O)c1cccc(NC(=O)CCCCCCCSc2nnc(Cc3nn(C)c(=O)c4ccccc34)n2C)c1 | 0.6 µM | Kd (Interleukin-2): 23.1 µM; Kd (Interleukin-15): 21.8 µM
42 | 0.076 µM | 0.069 µM | Cc1ccc(NC(=O)CCCCCCCSc2nnc(Cc3nn(C)c(=O)c4ccccc34)n2C)c(Cl)c1 | 1.7 µM | Kd (Interleukin-15): 24.1 µM
43 | 9.11 µM | 14.1 µM | Cn1c(Cc2nn(C)c(=O)c3ccccc23)nnc1SCC(=O)Nc1ccc(Cl)cc1Cl | 11.6 µM | Kd (Interleukin-2): 10.5 µM; Kd (Interleukin-15): 48.4 µM
44 |  |  | CCCOc1ccc(NC(=O)CSc2nnc(Cc3nn(C)c(=O)c4ccccc34)n2C)cc1 | > 30 µM | 
45 | 0.153 µM | 0.16 µM | Cn1c(Cc2nn(C)c(=O)c3ccccc23)nnc1SCCCCCCCC(=O)Nc1ccc(Cl)cc1Cl | 1.1 µM | Kd (Interleukin-2): 8 µM; Kd (Interleukin-15): 19.1 µM
46 |  |  | Cn1c(Cc2nn(C)c(=O)c3ccccc23)nnc1SCCCCCCCC(=O)Nc1ccc(O)cc1O | 21 µM | 
47 |  |  | Cn1c(Cc2nn(C)c(=O)c3ccccc23)nnc1SCC(=O)Nc1ccc(I)cc1 |  | IC50 (IL15-IL15 receptor [4]): Not Active; IC50 [1]: Not Active

Reference: ChEMBL document CHEMBL4011646, “Discovery of a Small-Molecule Inhibitor of Interleukin 15: Pharmacophore-Based Virtual Screening and Hit Optimization” (J Med Chem, 2017)
